Source: ChEMBL document CHEMBL1155274, “Synthesis of some novel pyrazolo[3,4-b]pyridine and pyrazolo[3,4-d]pyrimidine derivatives bearing 5,6-diphenyl-1,2,4-triazine moiety as potential antimicrobial agents” (Eur J Med Chem, 2009)
Values after ≈ are worked out from the molar mass of the structure shown.

Tests used:
Staphylococcus aureus [1] = assay: Antimicrobial activity against Staphylococcus aureus MTCCB 737 at 100 ug/mL after 16 to 20 hrs by disk diffusion method; format: functional; settings: read-out: IZ
In short: (§1)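 Nutrient agar disc diffusion against bacterial strains, compounds in DMSO at a single test concentration. DMSO blank; tetracycline as reference drug. Plates incubated 16–20 h at 37 °C, and the inhibition zone was measured.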

[2] = tested on: Staphylococcus epidermidis; assay: Antimicrobial activity against Staphylococcus epidermidis MTCCB 1824 at 100 ug/mL after 16 to 20 hrs by disk diffusion method; format: functional; settings: read-out: IZ; in short: as §1
Escherichia coli [3] = assay: Antimicrobial activity against Escherichia coli MTCCB 1652 at 100 ug/mL after 16 to 20 hrs by disk diffusion method; format: functional; settings: read-out: IZ; in short: as §1
Aspergillus niger [4] = assay: Antimicrobial activity against Aspergillus niger at 100 ug/mL after 3 to 4 days by disk diffusion method; settings: read-out: IZ
Alternaria alternata [5] = assay: Antimicrobial activity against Alternaria alternata at 100 ug/mL after 3 to 4 days by disk diffusion method; settings: read-out: IZ
Aspergillus fumigatus [6] = assay: Antimicrobial activity against Aspergillus fumigatus at 100 ug/mL after 3 to 4 days by disk diffusion method; settings: read-out: IZ
Staphylococcus aureus [7] = assay: Antimicrobial activity against Staphylococcus aureus MTCCB 737 after 24 hrs by serial dilution method; format: functional; settings: MTCCB 737, 24 h
In short: (§2)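 Tube serial dilution in nutrient broth at compound levels of 6.25, 12.5, 25, 50 and 100. Each tube received standardized microbial suspension (10^7 cells/mL) and was incubated 24 h at 37 °C. MIC was the lowest concentration preventing growth, i.e. maintaining or reducing inoculum viability.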

Escherichia coli [8] = assay: Antimicrobial activity against Escherichia coli MTCCB 1652 after 24 hrs by serial dilution method; format: functional; settings: MTCCB 1652, 24 h; in short: as §2
Aspergillus niger [9] = assay: Antimicrobial activity against Aspergillus niger after 24 hrs by serial dilution method; format: functional; in short: as §2
Alternaria alternata [10] = assay: Antimicrobial activity against Alternaria alternata after 24 hrs by serial dilution method; format: functional; in short: as §2
Artemia salina = assay: Toxicity against Artemia salina assessed as number of the nauplii died after 24 hrs; format: organism-based; settings: in vivo
In short: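 Artemia salina eggs were hatched in sea salt water (38 g/L) at 37 °C for 48 h with constant oxygen to give nauplii. Stocks were 10 mg per 2 mL DMSO, and five dilutions were run in triplicate with about 10 nauplii per vial. A DMSO-only vial served as control.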

Staphylococcus aureus [11] = assay: Antimicrobial activity against Staphylococcus aureus MTCCB 737 at 30 ug/mL after 16 to 20 hrs by disk diffusion method; format: functional; settings: read-out: IZ
In short: (§3)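 Nutrient agar disc diffusion against S. aureus MTCCB 737, S. epidermidis MTCCB 1824 and E. coli MTCCB 1652. Tetracycline served as the standard drug, and DMSO served as the blank. The inhibition zone was measured after 16–20 h at 37 °C.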

[12] = tested on: Staphylococcus epidermidis; assay: Antimicrobial activity against Staphylococcus epidermidis MTCCB 1824 at 30 ug/mL after 16 to 20 hrs by disk diffusion method; format: functional; settings: read-out: IZ; in short: as §3
Escherichia coli [13] = assay: Antimicrobial activity against Escherichia coli MTCCB 1652 at 30 ug/mL after 16 to 20 hrs by disk diffusion method; format: functional; settings: read-out: IZ; in short: as §3
Aspergillus niger [14] = assay: Antimicrobial activity against Aspergillus niger at 30 ug/mL after 3 to 4 days by disk diffusion method; settings: read-out: IZ
Alternaria alternata [15] = assay: Antimicrobial activity against Alternaria alternata at 30 ug/mL after 3 to 4 days by disk diffusion method; settings: read-out: IZ
Aspergillus fumigatus [16] = assay: Antimicrobial activity against Aspergillus fumigatus at 30 ug/mL after 3 to 4 days by disk diffusion method; settings: read-out: IZ

Compound	zone of inhibition at 100 µg/mL (Staphylococcus aureus [1]) [mm]	zone of inhibition at 100 µg/mL [2] [mm]	zone of inhibition at 100 µg/mL (Escherichia coli [3]) [mm]	zone of inhibition at 100 µg/mL (Aspergillus niger [4]) [mm]	zone of inhibition at 100 µg/mL (Alternaria alternata [5]) [mm]	zone of inhibition at 100 µg/mL (Aspergillus fumigatus [6]) [mm]	MIC (Staphylococcus aureus [7]) [µg/mL]	MIC (Escherichia coli [8]) [µg/mL]	MIC (Aspergillus niger [9]) [µg/mL]	MIC (Alternaria alternata [10]) [µg/mL]	LC50 (Artemia salina) [ppm]	zone of inhibition at 30 µg/mL (Staphylococcus aureus [11]) [mm]	zone of inhibition at 30 µg/mL [12] [mm]	zone of inhibition at 30 µg/mL (Escherichia coli [13]) [mm]	zone of inhibition at 30 µg/mL (Aspergillus niger [14]) [mm]	zone of inhibition at 30 µg/mL (Alternaria alternata [15]) [mm]	zone of inhibition at 30 µg/mL (Aspergillus fumigatus [16]) [mm]
CSc1nn(-c2nnc(-c3ccccc3)c(-c3ccccc3)n2)c(N)c1C#N	12	7	3	6	0	8											
Cc1nc2c(c(NN)nn2-c2nnc(-c3ccccc3)c(-c3ccccc3)n2)c(=O)[nH]1	18	10	8	11	13	10											
CSC(Nc1c(C#N)c(SC)nn1-c1nnc(-c2ccccc2)c(-c2ccccc2)n1)=C(C#N)C#N	17	21	11	6	8	9											
CSc1nn(-c2nnc(-c3ccccc3)c(-c3ccccc3)n2)c2nc(C)[nH]c(=O)c12	14	11	5	9	10	12											
CSc1nn(-c2nnc(-c3ccccc3)c(-c3ccccc3)n2)c2nc3c(C#N)c(N)nn3c(N)c12	24	22	17	18	16	22	50 (≈ 102 µM)	> 100	25 (≈ 50.9 µM)	25 (≈ 50.9 µM)	2.31						
CSc1nn(-c2nnc(-c3ccccc3)c(-c3ccccc3)n2)c2nc(-c3ccccc3)c3c(C)c(C#N)c(N)nc3c12	25	22	19	11	9	16	50 (≈ 86.6 µM)	25 (≈ 43.3 µM)	> 100	> 100	0.58						
O=C(O)c1cc(O)c(O)c(O)c1 [GALLIC ACID]											4.53						
N#Cc1c(N)nn2c(N)c3c(nc12)n(-c1nnc(-c2ccccc2)c(-c2ccccc2)n1)n1c(=O)c2ccccc2nc31	26	23	20	19	19	21	50 (≈ 88.9 µM)	> 100	> 100	50 (≈ 88.9 µM)	1.39						
Cc1nc2c(c(=O)[nH]1)c1nnc(C)c(=O)n1n2-c1nnc(-c2ccccc2)c(-c2ccccc2)n1	28	26	29	15	16	19	25 (≈ 53.9 µM)	12.5 (≈ 27 µM)	25 (≈ 53.9 µM)	50 (≈ 108 µM)	6.49						
CC(=O)c1c(-c2ccccc2)nc2c3c(nn2-c2nnc(-c4ccccc4)c(-c4ccccc4)n2)N(c2ccccc2)C(C)=Nc13	18	13	10	7	9	3											
Cc1nc2c(c(=O)[nH]1)c1nnc(-c3ccccc3)n1n2-c1nnc(-c2ccccc2)c(-c2ccccc2)n1	27	27	26	12	8	17	50 (≈ 100 µM)	25 (≈ 50.2 µM)	50 (≈ 100 µM)	50 (≈ 100 µM)	3.54						
CSc1nn(-c2nnc(-c3ccccc3)c(-c3ccccc3)n2)c2nc(C)c(C#N)c(N)c12	19	16	12	7	5	6											
CN(C)[C@@H]1C(O)=C(C(N)=O)C(=O)[C@@]2(O)C(O)=C3C(=O)c4c(O)cccc4[C@@](C)(O)[C@H]3C[C@@H]12 [TETRACYCLINE]							6.25 (≈ 14.1 µM)	12.5 (≈ 28.1 µM)				30	25	28			
S=c1nc2c3c(n(-c4nnc(-c5ccccc5)c(-c5ccccc5)n4)nc3[nH]1)N=C(c1ccccc1)N2	16	13	9	11	5	9											
Nc1nc(=S)[nH]c2nn(-c3nnc(-c4ccccc4)c(-c4ccccc4)n3)c(N)c12	9	11	13	7	2	11											
CSc1nn(-c2nnc(-c3ccccc3)c(-c3ccccc3)n2)c2nc(C)c3c(=O)[nH]cnc3c12	17	17	10	10	12	11											
CC(=O)N1CCN(c2ccc(OCC3COC(Cn4ccnc4)(c4ccc(Cl)cc4Cl)O3)cc2)CC1 (configuration not stated) [KETOCONAZOLE]									6.25 (≈ 11.8 µM)	6.25 (≈ 11.8 µM)					20	21	18
CSc1nn(-c2nnc(-c3ccccc3)c(-c3ccccc3)n2)c2nc(-c3ccccc3)c(C(C)=O)c(N)c12	16	18	13	4	5	10											
BLEOMYCIN											0.41						
